Source: paper PMC10674630 (Diabetes, Metabolic Syndrome and Obesity, 2023)
Entries after “also recorded” stand apart in the source; their conditions may differ.

Tests used:
ATCC 25923 [1] = details: for Fold Change: MIC of antibiotic, alone vs with surfactin; for FICI: antibiotic + surfactin
SA 452 [2] = details: for Fold Change: MIC of antibiotic, alone vs with surfactin; for FICI: antibiotic + surfactin
[3] = test system: S. aureus (ATCC 25923 and MRSA SA 452); experiment: Checkerboard assay, both strains; assay type: cell-based; details: for Conversion of resistance to sensitivity by surfactin: addition of at least 64 μg/mL of surfactin, ATCC 25923 and MRSA; for Interaction with surfactin (in words): S. aureus (ATCC 25923 and MRSA)
SA 452 [4] = experiment: Mutant prevention concentration, SA 452; assay type: cell-based, S. aureus
[5] = test system: S. aureus (ATCC 25923 and MRSA SA 452); experiment: Mutant prevention / resistance selection, both strains; assay type: cell-based; details: combination of oxacillin and surfactin
How it was run: (§1)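 Strains were grown 24 h in MH broth, centrifuged at 4000×g for 10 min and resuspended to 1×1010 CFU/mL. […] MPC was the lowest concentration preventing colonies. MPC/MIC ratio defined the mutant selection window.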

ATCC 25923 [6] = experiment: Mutant prevention concentration, ATCC 25923; assay type: cell-based, S. aureus
How it was run: as §1

Structure (SMILES)	Fold Change (ATCC 25923 [1])	FICI (ATCC 25923 [1])	Interaction with surfactin (in words) (ATCC 25923 [1])	Fold Change (SA 452 [2])	FICI (SA 452 [2])	Interaction with surfactin (in words) (SA 452 [2])	Conversion of resistance to sensitivity by surfactin [3]	Interaction with surfactin (in words) [3]	MIC/MPC (SA 452 [4]; oxacillin alone, SA 452)	MIC (SA 452 [4]; oxacillin alone, SA 452, unit not in table)	Decrease of MPC/MIC value (SA 452 [4]; with surfactin vs oxacillin alone, MRSA) [fold]	Mutant selection window (MSW), in words [5]	MIC/MPC (text: MPC/MIC ratio) (ATCC 25923 [6]; oxacillin alone)	MIC (ATCC 25923 [6]; oxacillin alone, unit not in table)	Decrease of MPC/MIC value (ATCC 25923 [6]; with 64 μg/mL of surfactin vs oxacillin alone) [fold]
CN(C)[C@@H]1C(O)=C(C(N)=O)C(=O)[C@@]2(O)C(O)=C3C(=O)c4c(O)cccc4[C@@](C)(O)[C@H]3C[C@@H]12 [Tetracycline]	16	0.188	synergistic effects	128	0.133	significantly synergistic effects	converted them to sensitivity	synergies; also recorded: synergistic effects							
CC[C@H]1OC(=O)[C@H](C)[C@@H](O[C@H]2C[C@@](C)(OC)[C@@H](O)[C@H](C)O2)[C@H](C)[C@@H](O[C@@H]2O[C@H](C)C[C@H](N(C)C)[C@H]2O)[C@](C)(O)C[C@@H](C)C(=O)[C@H](C)[C@@H](O)[C@]1(C)O [Erythromycin]					2										
CC1(C)S[C@@H]2[C@H](NC(=O)[C@H](N)c3ccccc3)C(=O)N2[C@H]1C(=O)O [Ampicillin]	8		synergistic effects	128	0.133	significantly synergistic effects	converted them to sensitivity	synergies; also recorded: synergistic effects							
CNC(C)C1CCC(N)C(OC2C(N)CC(N)C(OC3OCC(C)(O)C(NC)C3O)C2O)O1 (stereo not drawn) [Gentamicin]					0.25	significantly synergistic effects									
O=C(O)c1cn(C2CC2)c2cc(N3CCNCC3)c(F)cc2c1=O [Ciprofloxacin]					2										
Cc1onc(-c2ccccc2)c1C(=O)N[C@@H]1C(=O)N2[C@@H]1SC(C)(C)[C@@H]2C(=O)O [Oxacillin]	8	0.25	synergistic effects		0.156	significantly synergistic effects	converted them to sensitivity	synergies; also recorded: synergistic effects	>32	8	≥ 2	narrowed the MSW for oxacillin against MRSA	32	0.5	8
